Measurements as given in ChEMBL document CHEMBL1681705, “Optimisation of ITK inhibitors through successive iterative design cycles” (Bioorg Med Chem Lett, 2011).

Experiments:
[1] = molecular target: T1, Ephrin type-B receptor 2 (Homo sapiens) (UniProt P29323); assay: Inhibition of EphB2 at 0.1 uM; values are per cent of control
T1 sequence (whole entry): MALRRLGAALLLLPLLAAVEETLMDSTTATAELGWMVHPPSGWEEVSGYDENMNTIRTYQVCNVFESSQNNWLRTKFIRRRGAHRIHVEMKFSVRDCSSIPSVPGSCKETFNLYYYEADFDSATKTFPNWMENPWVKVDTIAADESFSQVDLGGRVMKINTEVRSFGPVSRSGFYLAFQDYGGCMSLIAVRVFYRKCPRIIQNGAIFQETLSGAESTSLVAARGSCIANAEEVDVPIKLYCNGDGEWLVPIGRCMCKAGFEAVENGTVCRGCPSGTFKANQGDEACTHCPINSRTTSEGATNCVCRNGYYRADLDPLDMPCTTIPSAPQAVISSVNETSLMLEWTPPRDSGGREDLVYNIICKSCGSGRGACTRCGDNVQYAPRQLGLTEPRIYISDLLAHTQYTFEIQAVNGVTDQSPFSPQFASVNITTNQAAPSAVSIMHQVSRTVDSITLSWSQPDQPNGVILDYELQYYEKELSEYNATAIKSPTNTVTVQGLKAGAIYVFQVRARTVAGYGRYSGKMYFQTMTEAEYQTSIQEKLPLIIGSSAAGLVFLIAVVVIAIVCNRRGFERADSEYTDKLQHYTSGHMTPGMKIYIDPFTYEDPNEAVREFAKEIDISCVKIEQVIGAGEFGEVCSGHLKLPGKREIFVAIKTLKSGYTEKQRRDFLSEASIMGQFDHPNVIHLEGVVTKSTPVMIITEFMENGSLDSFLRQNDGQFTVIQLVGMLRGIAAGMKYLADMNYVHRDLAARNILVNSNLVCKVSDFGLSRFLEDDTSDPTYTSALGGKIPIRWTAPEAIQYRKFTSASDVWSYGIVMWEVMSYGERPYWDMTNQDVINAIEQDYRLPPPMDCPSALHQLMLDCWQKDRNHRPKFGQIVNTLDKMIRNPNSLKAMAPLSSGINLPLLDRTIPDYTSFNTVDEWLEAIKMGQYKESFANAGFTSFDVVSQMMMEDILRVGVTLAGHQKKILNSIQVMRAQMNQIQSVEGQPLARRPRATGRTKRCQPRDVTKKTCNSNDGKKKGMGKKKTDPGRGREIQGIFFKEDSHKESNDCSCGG

[2] = molecular target: Fibroblast growth factor receptor 2 (Homo sapiens) (UniProt P21802); assay: Inhibition of FGFR2 at 0.1 uM; values are per cent of control
Sequence of Fibroblast growth factor receptor 2 (Homo sapiens) (P21802 22-821 limits assumed): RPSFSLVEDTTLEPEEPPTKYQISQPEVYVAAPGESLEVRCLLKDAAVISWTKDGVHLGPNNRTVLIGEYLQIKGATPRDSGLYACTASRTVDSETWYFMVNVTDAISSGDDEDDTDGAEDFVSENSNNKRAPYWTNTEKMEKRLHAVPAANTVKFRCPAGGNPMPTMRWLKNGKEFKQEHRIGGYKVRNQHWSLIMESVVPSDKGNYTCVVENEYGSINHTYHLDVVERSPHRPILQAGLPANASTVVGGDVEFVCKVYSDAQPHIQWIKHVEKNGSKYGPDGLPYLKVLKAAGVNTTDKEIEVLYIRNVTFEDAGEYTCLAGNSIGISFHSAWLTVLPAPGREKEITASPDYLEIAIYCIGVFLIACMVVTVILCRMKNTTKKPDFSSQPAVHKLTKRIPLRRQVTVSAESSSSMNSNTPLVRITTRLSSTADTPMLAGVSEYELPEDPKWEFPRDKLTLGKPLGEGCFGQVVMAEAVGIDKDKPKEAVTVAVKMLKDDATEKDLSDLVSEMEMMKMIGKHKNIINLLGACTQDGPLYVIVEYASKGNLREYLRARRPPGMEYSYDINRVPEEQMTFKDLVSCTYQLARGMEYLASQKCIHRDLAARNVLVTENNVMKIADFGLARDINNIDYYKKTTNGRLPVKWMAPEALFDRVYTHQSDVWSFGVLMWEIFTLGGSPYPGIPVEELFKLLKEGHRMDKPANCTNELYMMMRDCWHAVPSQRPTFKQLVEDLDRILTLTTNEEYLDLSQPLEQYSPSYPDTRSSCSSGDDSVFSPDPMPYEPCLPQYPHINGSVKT

[3] = molecular target: Mitogen-activated protein kinase 8 (Homo sapiens) (UniProt P45983); assay: Inhibition of JNK1a1 at 0.1 uM; values are per cent of control
Sequence of Mitogen-activated protein kinase 8 (Homo sapiens) (P45983 whole entry): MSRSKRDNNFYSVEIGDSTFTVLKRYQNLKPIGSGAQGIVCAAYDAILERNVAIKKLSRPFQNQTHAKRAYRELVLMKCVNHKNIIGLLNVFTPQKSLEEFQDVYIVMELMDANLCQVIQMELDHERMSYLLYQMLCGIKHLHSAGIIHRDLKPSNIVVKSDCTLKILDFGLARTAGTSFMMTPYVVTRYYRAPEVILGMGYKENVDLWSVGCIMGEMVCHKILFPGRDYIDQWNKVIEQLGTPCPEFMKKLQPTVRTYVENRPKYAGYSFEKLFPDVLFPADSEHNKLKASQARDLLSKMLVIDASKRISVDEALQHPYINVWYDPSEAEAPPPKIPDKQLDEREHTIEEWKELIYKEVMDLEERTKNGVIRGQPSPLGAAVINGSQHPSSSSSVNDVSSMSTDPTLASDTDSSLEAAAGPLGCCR

[4] = molecular target: T2, Activin receptor type-1B (Homo sapiens) (UniProt P36896); assay: Inhibition of ALK4 at 0.1 uM; values are per cent of control
T2 sequence (whole entry): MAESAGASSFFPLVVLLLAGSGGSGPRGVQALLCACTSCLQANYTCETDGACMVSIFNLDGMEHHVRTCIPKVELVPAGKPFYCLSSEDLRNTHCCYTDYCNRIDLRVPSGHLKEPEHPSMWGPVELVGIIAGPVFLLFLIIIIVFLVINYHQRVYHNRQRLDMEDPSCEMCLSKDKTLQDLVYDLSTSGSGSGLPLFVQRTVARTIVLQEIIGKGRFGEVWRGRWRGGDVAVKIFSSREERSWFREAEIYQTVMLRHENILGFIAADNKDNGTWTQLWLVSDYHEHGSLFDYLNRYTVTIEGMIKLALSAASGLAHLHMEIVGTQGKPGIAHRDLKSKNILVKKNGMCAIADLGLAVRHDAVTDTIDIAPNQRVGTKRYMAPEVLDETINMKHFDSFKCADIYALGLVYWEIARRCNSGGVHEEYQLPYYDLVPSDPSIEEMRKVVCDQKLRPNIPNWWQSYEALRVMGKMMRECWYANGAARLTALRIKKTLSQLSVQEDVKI

[5] = molecular target: T3, Calcium/calmodulin-dependent protein kinase type IV (Homo sapiens) (UniProt Q16566); assay: Inhibition of CaMK4 at 1 uM; values are per cent of control
T3 sequence (whole entry): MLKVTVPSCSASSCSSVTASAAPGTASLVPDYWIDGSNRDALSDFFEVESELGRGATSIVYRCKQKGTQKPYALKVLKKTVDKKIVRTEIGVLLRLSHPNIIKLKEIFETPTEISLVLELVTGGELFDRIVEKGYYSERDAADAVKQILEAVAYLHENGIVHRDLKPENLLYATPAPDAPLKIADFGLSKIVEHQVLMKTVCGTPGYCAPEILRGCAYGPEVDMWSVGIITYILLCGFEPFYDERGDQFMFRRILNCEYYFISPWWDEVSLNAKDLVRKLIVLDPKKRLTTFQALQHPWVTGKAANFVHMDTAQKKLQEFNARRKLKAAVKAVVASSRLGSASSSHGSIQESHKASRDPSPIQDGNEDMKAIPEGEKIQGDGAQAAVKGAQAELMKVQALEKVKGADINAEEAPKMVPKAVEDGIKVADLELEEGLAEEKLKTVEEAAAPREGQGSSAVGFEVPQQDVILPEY

[6] = molecular target: T4, Dual specificity mitogen-activated protein kinase kinase 7 (Homo sapiens) (UniProt O14733); assay: Inhibition of MKK7beta at 1 uM
T4 sequence (whole entry): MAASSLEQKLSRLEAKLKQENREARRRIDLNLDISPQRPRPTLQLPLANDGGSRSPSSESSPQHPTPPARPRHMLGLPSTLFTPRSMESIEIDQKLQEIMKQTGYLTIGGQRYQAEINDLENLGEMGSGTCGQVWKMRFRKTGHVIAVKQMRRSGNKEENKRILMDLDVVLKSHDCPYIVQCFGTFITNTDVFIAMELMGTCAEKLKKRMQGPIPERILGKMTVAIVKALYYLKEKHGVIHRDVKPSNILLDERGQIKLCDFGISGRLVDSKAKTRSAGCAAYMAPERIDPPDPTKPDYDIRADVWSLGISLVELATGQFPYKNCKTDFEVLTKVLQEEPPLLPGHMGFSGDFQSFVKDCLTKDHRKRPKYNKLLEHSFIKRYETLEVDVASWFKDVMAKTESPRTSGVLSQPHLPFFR
Method in brief: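 Single-point screen within a 108-kinase selectivity panel. Each kinase was tested with inhibitor at 0.1 and 1.0 micromolar, and activity was recorded as percent inhibition.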

[7] = molecular target: Interleukin-1 receptor-associated kinase 1 (Homo sapiens) (UniProt P51617); assay: Inhibition of IRAK1 at 1 uM
Sequence of Interleukin-1 receptor-associated kinase 1 (Homo sapiens) (P51617 whole entry, looked up): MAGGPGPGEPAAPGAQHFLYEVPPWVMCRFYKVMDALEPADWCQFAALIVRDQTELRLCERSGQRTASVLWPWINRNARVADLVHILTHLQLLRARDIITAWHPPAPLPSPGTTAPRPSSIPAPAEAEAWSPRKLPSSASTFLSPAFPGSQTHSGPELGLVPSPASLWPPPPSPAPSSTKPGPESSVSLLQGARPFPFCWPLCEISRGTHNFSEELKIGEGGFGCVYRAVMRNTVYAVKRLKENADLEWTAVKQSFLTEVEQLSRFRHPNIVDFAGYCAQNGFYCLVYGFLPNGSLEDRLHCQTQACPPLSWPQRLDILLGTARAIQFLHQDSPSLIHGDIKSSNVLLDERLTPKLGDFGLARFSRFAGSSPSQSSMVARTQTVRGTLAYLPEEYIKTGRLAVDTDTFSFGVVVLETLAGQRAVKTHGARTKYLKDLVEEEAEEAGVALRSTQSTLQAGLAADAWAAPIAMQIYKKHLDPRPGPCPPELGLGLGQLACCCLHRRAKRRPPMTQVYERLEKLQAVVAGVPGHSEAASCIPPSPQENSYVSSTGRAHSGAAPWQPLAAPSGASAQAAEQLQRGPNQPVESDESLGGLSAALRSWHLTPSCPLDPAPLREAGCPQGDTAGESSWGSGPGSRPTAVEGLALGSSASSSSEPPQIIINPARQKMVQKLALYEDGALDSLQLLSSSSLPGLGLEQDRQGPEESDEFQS
Method in brief: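 Single-point profiling in a panel of 108 kinases. Each selected inhibitor was tested at two concentrations, 0.1 and 1.0 micromolar. Values are reported as inhibition at each concentration.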

SMILES | residual activity [1] | residual activity [2] | residual activity [3] | residual activity [4] | residual activity [5] | inhibition [6] | inhibition [7]
Cc1ccc2cc(-c3n[nH]c4ccc(NC5CCN(Cc6ccccc6)CC5)cc34)[nH]c2c1 | 99% | 51% | 83% | 87% | 115% | 95% | 9%
Cc1ccc2cc(-c3n[nH]c4ccc(NC5CCNC5)cc34)[nH]c2c1 (centres undefined) | 87% | 8% | 101% | 124% | 28% | 52% | 7%
